# Activity calls are given as the source filed them. The rule behind the calls is not given here.
# Columns and labels:
# Cholinesterase [1] = biological target: T1, Cholinesterase (Homo sapiens, UniProt P06276); assay: Inhibition of human plasma BuChE at 100 uM preincubated for 30 mins before substrate addition by Ellman's assay; type: cell-free
# Method in brief: (§1)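 Ellman assay, phosphate buffer pH 8.0. Human plasma from heparinised venous blood, centrifuged and diluted 1 mL to 20 mL in buffer, with DTNB. Inhibitor, in acetonitrile/water 1:1 as vehicle, preincubated 30 min before butyrylthiocholine is added (final 0.5 mM); 412 nm read over 5 min. Screened at 100 μM; IC50 determined only where inhibition exceeded 90%. Controls without enzyme; n = 6.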
# [2] = Selectivity for electric eel AChE over human plasma BuChE; type: cell-free
# Method in brief: (§2)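 Ratio of the 30 min BuChE and AChE IC50 values from the Ellman assays, using 100 μM in place of any IC50 that was not determined.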
# Acetylcholinesterase = Acetylcholinesterase (Electrophorus electricus, UniProt O42275); assay: Inhibition of electric eel AChE preincubated for 30 mins before substrate addition by Ellman's assay
# Acetylcholinesterase, sequence (O42275 whole entry): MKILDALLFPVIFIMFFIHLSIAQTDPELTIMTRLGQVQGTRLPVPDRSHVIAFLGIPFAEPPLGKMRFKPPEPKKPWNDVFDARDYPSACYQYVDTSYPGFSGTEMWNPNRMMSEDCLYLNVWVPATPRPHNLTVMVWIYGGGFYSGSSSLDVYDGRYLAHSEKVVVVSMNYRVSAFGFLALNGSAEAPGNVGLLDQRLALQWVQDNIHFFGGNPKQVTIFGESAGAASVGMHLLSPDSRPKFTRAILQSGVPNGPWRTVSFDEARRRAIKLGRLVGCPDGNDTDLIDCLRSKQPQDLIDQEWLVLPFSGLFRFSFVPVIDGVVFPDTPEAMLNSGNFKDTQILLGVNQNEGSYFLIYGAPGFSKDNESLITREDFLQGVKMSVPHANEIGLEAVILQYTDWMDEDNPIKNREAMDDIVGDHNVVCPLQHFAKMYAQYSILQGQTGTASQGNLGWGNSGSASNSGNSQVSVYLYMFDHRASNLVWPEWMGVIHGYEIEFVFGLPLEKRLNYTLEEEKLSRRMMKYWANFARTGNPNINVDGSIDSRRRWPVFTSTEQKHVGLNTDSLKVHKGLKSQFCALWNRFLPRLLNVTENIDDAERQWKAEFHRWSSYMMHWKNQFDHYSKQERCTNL
# Method in brief: (§3)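 Ellman assay, phosphate buffer pH 8.0. Inhibitor, in acetonitrile/water 1:1 as vehicle, preincubated with enzyme 30 min before acetylthiocholine is added (final 0.5 mM); 412 nm read over 5 min. Screened at 100 μM; IC50 found by serial lower concentrations only where inhibition exceeded 90%. Controls without enzyme account for spontaneous hydrolysis; n = 6.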
# Cholinesterase [3] = biological target: T1, Cholinesterase; assay: Inhibition of human plasma BuChE preincubated for 30 mins before substrate addition by Ellman's assay; method in brief: as §1
# [4] = biological target: Acetylcholinesterase (Electrophorus electricus) (UniProt O42275); assay: Inhibition of electric eel AChE at 100 uM preincubated for 30 mins before substrate addition by Ellman's assay; method in brief: as §3
# Acetylcholinesterase (Electrophorus electricus), sequence (O42275 24-633 limits assumed): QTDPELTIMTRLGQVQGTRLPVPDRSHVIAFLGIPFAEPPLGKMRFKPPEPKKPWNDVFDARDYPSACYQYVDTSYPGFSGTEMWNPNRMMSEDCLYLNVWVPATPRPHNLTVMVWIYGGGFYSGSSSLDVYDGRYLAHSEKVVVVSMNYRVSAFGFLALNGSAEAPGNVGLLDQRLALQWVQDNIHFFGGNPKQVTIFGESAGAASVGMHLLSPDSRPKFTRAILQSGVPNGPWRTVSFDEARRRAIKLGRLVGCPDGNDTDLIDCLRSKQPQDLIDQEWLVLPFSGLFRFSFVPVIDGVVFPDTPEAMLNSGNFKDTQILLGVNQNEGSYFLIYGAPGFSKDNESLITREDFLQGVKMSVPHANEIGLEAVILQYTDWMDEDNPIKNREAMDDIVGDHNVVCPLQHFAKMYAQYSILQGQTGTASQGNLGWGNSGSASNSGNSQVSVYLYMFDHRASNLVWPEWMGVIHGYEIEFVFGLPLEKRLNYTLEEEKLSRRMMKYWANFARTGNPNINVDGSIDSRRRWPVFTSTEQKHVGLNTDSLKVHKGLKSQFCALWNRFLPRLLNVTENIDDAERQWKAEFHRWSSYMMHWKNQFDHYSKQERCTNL
# [5] = Selectivity for human plasma BuChE over electric eel AChE; type: cell-free; method in brief: as §2
# Mus musculus = assay: Inhibition of BuChE in CD1 mouse plasma at 1 mg/kg, ip administered as single dose measured after 72 hrs; type: functional, organism-based; parameters: dose 1 mg/kg
# Method in brief: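 Male CD-1 mice (35–40 g) given one ip injection, 0.1 mL per 10 g body weight, into the left lower abdominal quadrant; n = 9 split into three subgroups of 3 for serial sampling. Submandibular blood (about 50 μL) collected into lithium heparin and kept on ice; terminal sampling by cardiac puncture under ketamine/xylazine. Plasma spun 10 min at 4 °C, then BuChE activity read ex vivo by Ellman assay.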
# T1 sequence (P06276 whole entry): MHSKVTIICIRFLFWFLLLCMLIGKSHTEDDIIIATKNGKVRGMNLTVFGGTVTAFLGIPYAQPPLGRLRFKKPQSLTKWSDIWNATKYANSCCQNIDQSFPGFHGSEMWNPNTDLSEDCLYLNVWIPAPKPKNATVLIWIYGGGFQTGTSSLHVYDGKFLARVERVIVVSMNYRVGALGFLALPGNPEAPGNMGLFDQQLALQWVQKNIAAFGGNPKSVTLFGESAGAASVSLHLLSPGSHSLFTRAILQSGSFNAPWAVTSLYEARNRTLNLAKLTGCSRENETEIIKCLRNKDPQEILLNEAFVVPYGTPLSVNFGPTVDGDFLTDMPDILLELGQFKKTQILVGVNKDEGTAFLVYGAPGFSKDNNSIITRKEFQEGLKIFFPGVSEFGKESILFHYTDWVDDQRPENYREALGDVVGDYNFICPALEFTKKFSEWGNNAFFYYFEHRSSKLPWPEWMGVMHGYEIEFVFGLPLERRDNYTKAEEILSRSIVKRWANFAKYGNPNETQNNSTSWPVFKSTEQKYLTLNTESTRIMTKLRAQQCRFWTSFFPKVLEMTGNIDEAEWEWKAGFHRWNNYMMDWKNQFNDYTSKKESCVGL
SMILES,inhibition (Cholinesterase [1]),Selectivity ratio [2],IC50 (Acetylcholinesterase),IC50 (Cholinesterase [3]),inhibition [4],Selectivity ratio [5],inhibition (Mus musculus)
O=C(Nc1ccc([N+](=O)[O-])cc1)O[C@H]1CO[C@H]2[C@@H]1OC[C@H]2OC(=O)Nc1ccc([N+](=O)[O-])cc1,17.4%,18.5,5.4 µM,–,–,–,–
CCCCNC(=O)O[C@H]1CO[C@H]2[C@@H]1OC[C@H]2OC(=O)NCCCC,–,–,–,1.22 µM,13%,81,–
CN1C(=O)CO[C@@H]2[C@@H](OC(=O)NCc3ccccc3)CO[C@@H]21,63%,–,–,–,6.5%,–,–
[N-]=[N+]=N[C@@H]1CO[C@H]2[C@@H]1OC[C@@H]2OC(=O)NCc1ccccc1,50.4%,–,–,–,5%,–,–
CCOC(=O)/C=C1\CO[C@@H]2[C@@H](OC(=O)NCc3ccccc3)CO[C@H]12,–,–,–,4.8 µM,4.9%,21,–
O=C(NCc1ccccc1)O[C@H]1CO[C@@H]2C(=O)CO[C@H]12,46%,–,–,–,10%,–,–
O=C(NCc1ccccc1)O[C@H]1CO[C@@H]2/C(=N/OC(=O)c3ccccc3)CO[C@H]12,64.8%,–,–,–,9%,–,–
CCCNC(=O)O[C@H]1CO[C@H]2[C@@H]1OC[C@H]2OC(=O)NCCC,–,–,–,10.4 µM,28%,9.6,–
O=C(NCc1ccccc1)O[C@H]1CO[C@H]2[C@@H]1OC[C@H]2OC(=O)NCc1ccccc1,–,–,–,0.4 µM,77%,250,–
O=C(Nc1ccc(Cl)cc1)O[C@H]1CO[C@H]2[C@@H]1OC[C@H]2OC(=O)Nc1ccc(Cl)cc1,7.96%,–,–,–,–,–,–
O=C(NCc1ccccc1)O[C@H]1CO[C@@H]2C=CO[C@H]12,–,–,–,10.2 µM,9.8%,9.7,–
O=C(NCc1ccccc1)O[C@H]1CO[C@H]2[C@@H]1OC[C@H]2OCc1ccccc1,–,–,–,0.052 µM,55%,1920,Active
O=C(Nc1ccccc1)O[C@H]1CO[C@H]2[C@@H]1OC[C@H]2OC(=O)Nc1ccccc1,20.6%,–,–,–,77%,–,–
CCNC(=O)O[C@H]1CO[C@H]2[C@@H]1OC[C@H]2OC(=O)NCC,55.1%,15.4,6.5 µM,–,–,–,–
O=C(NCc1ccccc1)O[C@H]1CO[C@@H]2/C(=N/O)CO[C@H]12,40%,–,–,–,83%,–,–
O=C(NCc1ccccc1)O[C@H]1CO[C@H]2[C@@H]1OC[C@H]2NC(=O)c1ccccc1,88%,–,–,–,46%,–,–
O=C1CO[C@H]2[C@H](OC[C@@H]2OC(=O)NCc2ccccc2)O1 (relative stereo),56%,–,–,–,10%,–,–
